{"source": "paper PMC3201796", "about": "(Cell host & microbe, 2011)", "key": {"HEL cells": {"tested_on": "HEL cells", "experiment": "Cytotoxicity by cell morphology", "format": "cell-based, human", "conditions": "HEL, non-infected, cell morphology", "summary_of_the_method": "(§1)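 Run in non-infected cultures in parallel with the antiviral assay. Cells exposed to test compound and examined microscopically at day 3. MCC is the lowest concentration giving a detectable change in cell morphology.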"}, "Cytostatic activity [1]": {"experiment": "Cytostatic activity", "format": "cell-based", "conditions": "human, HEL cells, non-infected"}, "HIV-1": {"tested_on": "HIV-1", "conditions": "lymphoid and cervico-vaginal tissues; ref Lisco et al., 2008; cited from earlier work"}, "Cytostatic activity [2]": {"experiment": "Cytostatic activity", "format": "cell-based", "conditions": "human, PHKs, non-infected"}, "PHKs": {"tested_on": "PHKs", "experiment": "Cytotoxicity by cell morphology", "format": "cell-based, human", "conditions": "non-infected", "summary_of_the_method": "as §1"}, "HSV-2 [3]": {"tested_on": "HSV-2", "conditions": "daily oral, co-formulation with FTC; ref Lama et al., 18th CROI 2011, # 1002; cited from earlier work"}, "HSV-2G, HSV-2MS": {"tested_on": "HSV-2G, HSV-2MS", "experiment": "Human tonsillar tissue ex vivo infected with HSV-2", "format": "cell-based", "conditions": "data not shown"}, "HIV-1 RT": {"biological_target": "HIV-1 RT (Human immunodeficiency virus type 1 group M subtype B, UniProt P03366)", "experiment": "HIV-1 reverse transcriptase assay", "format": "biochemical", "conditions": "competing dATP (3.2 μM); activated calf thymus DNA", "summary_of_the_method": "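Reaction mix: Tris-HCl pH 7.5, DTT, MgCl2, BSA, activated calf thymus DNA, unlabelled dCTP, dTTP and dGTP, and [3H]dATP (3.2 µM) with diphosphate test compound at various concentrations. Started with recombinant HIV-1 RT and run 30 min at 37 °C. Stopped with ice-cold 5% TCA/pyrophosphate; acid-insoluble DNA caught on glass-fibre filters and counted by liquid scintillation.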"}, "HSV-1 DNA polymerase": {"biological_target": "HSV-1 DNA polymerase (Human herpesvirus 1, UniProt P04293)", "sequence (P04293 whole entry)": "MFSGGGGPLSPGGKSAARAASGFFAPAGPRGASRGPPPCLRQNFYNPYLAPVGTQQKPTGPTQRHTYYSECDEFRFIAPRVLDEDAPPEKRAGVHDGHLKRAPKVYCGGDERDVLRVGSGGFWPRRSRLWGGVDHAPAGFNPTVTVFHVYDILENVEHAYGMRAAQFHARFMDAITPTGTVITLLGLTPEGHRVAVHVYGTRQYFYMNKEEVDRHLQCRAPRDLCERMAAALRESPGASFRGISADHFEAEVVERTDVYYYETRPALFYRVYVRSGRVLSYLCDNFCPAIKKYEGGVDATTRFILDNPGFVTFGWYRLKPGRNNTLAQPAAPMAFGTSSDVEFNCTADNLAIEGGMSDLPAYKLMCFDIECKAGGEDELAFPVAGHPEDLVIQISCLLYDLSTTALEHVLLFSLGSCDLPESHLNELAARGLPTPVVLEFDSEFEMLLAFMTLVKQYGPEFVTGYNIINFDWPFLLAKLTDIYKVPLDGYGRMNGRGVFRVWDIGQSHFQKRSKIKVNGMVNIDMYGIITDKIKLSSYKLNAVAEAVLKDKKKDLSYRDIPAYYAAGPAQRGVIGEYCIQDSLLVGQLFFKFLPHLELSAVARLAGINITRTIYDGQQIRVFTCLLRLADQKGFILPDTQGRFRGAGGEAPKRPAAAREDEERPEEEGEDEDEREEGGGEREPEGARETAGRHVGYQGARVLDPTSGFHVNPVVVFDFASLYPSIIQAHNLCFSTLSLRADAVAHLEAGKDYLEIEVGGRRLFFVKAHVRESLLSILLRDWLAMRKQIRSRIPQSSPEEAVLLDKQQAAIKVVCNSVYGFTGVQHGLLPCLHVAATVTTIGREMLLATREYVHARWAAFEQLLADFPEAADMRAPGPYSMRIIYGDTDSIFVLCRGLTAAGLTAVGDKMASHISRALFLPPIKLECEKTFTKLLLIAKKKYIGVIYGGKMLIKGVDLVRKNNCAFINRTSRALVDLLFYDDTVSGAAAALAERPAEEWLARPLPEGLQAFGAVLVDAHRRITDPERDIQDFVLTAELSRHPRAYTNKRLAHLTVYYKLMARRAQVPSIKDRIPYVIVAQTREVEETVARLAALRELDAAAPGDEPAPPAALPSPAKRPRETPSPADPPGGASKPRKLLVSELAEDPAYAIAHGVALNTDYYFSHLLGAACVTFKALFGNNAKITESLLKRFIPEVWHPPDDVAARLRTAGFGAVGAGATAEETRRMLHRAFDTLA", "experiment": "HSV-1 DNA polymerase assay", "format": "biochemical", "summary_of_the_method": "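Recombinant HSV-1 DNA polymerase; 40 µl reactions with a Tris.HCl pH 7.5/DTT/MgCl₂ premix, BSA and activated calf thymus DNA. One radiolabelled dNTP was the competing substrate: [³H]dATP (3.2 µM), [³H]dGTP (2.8 µM), [³H]dTTP (1 µM) or [³H]dCTP (2.5 µM); unlabelled others present. Tenofovir-diphosphate added from 200, 20, 2, 0.2 µM solutions. 60 min at 37°C; stopped with ice-cold TCA/pyrophosphate; acid-insoluble DNA collected on glass-fibre filters.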"}, "HSV-2 [4]": {"tested_on": "HSV-2", "experiment": "HSV-2 cytopathicity in primary monocyte/macrophage cultures", "format": "cell-based", "conditions": "for Cytopathicity (CPE) (%): day 6, M/M"}, "HSV-2 [5]": {"tested_on": "HSV-2", "format": "cell-based", "conditions": "day 6, M/M"}, "HSV-2 [6]": {"tested_on": "HSV-2", "experiment": "HSV-2-infected athymic nude mice", "format": "in vivo", "conditions": "1% gel, topical", "summary_of_the_method": "(§2)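 Female NMRI athymic nude or hairless mice (~20 g, ~4 weeks; groups of five) scarified over ~1 cm² lumbosacral area with HSV-1 KOS (5×10^3 PFU) or HSV-2 G (5×10^2). Test compound 1% in 100% DMSO or CAPRISA 004-type gel, topical twice daily for 5 days from 1-2 h post-infection; same vehicle without drug as placebo. Lesions and mortality recorded over one month; Kaplan-Meier survival, log-rank test.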"}, "HSV-1": {"tested_on": "HSV-1", "experiment": "HSV-1-infected athymic nude mice", "format": "in vivo", "conditions": "1% gel, topical", "summary_of_the_method": "as §2"}, "HSV-2 [7]": {"tested_on": "HSV-2", "format": "cell-based", "conditions": "M/M"}}, "note": "Structures can show the parent of a compound that is named as a salt. Where two headings read alike, the source gives them in different places.", "data": [{"smiles": "Nc1nc2c(ncn2COCCO)c(=O)[nH]1", "note": "[Acyclovir, 9-(2-hydroxyethoxy-methyl)guanine]", "values": [{"measurement": "Cell toxicity MCC (minimum cytotoxic concentration)", "setting": "HEL cells", "result": ">100", "unit": "µg/mL"}, {"measurement": "CC50 at 3 days", "setting": "Cytostatic activity [1]", "result": "166 ± 17", "unit": "µg/mL"}, {"measurement": "inhibition of HIV-1 in herpesvirus-coinfected tissues", "setting": "HIV-1", "result": "efficiently inhibits HIV-1"}, {"measurement": "CC50 at 3 days", "setting": "Cytostatic activity [2]", "result": 132, "unit": "µg/mL"}, {"measurement": "Cell toxicity MCC (minimum cytotoxic concentration)", "setting": "PHKs", "result": ">50", "unit": "µg/mL"}]}, {"smiles": "CC(C)OC(=O)OCOP(=O)(CO[C@H](C)Cn1cnc2c(N)ncnc21)OCOC(=O)OC(C)C", "note": "[tenofovir DF, tenofovir disoproxil fumarate]", "values": [{"measurement": "effect on HSV-2 acquisition", "setting": "HSV-2 [3]", "result": "did not reduce HSV-2 acquisition"}]}, {"smiles": "Nc1ccn([C@@H]2CS[C@H](CO)O2)c(=O)n1", "note": "[lamivudine]", "values": [{"measurement": "effect on HSV-2G replication", "setting": "HSV-2G, HSV-2MS", "result": "no effect"}]}, {"smiles": "CC(Cn1cnc2c(N)ncnc21)OCP(=O)(O)OP(=O)(O)OP(=O)(O)O", "note": "(stereo in doubt) [Tenofovir-diphosphate, Tenofovir diphosphate]", "values": [{"measurement": "IC50 HIV-1 RT", "setting": "HIV-1 RT", "result": 1.3, "unit": "µg/mL"}, {"measurement": "IC50 herpesvirus DNA polymerase", "setting": "HSV-1 DNA polymerase; competing dATP (3.2 μM)", "result": "0.38 ± 0.03", "unit": "µg/mL"}, {"measurement": "IC50 herpesvirus DNA polymerase", "setting": "HSV-1 DNA polymerase; competing dCTP (2.5 μM)", "result": "25 ± 1.8", "unit": "µg/mL"}, {"measurement": "IC50 herpesvirus DNA polymerase", "setting": "HSV-1 DNA polymerase; competing dGTP (2.8 μM)", "result": "7.1 ± 5", "unit": "µg/mL"}, {"measurement": "IC50 herpesvirus DNA polymerase", "setting": "HSV-1 DNA polymerase; competing dTTP (1 μM)", "result": "8.5 ± 3.8", "unit": "µg/mL"}]}, {"smiles": "Nc1ccn(C[C@@H](CO)OCP(=O)(O)O)c(=O)n1", "note": "[Cidofovir, (S)-1-(3-hydroxy-2-phosphonylmethoxypropyl)cytosine]", "values": [{"measurement": "Cell toxicity MCC (minimum cytotoxic concentration)", "setting": "HEL cells", "result": ">100", "unit": "µg/mL"}, {"measurement": "CC50 at 3 days", "setting": "Cytostatic activity [1]", "result": "82 ± 57", "unit": "µg/mL"}, {"measurement": "CC50 at 3 days", "setting": "Cytostatic activity [2]", "result": "34 ± 20", "unit": "µg/mL"}, {"measurement": "Cell toxicity MCC (minimum cytotoxic concentration)", "setting": "PHKs", "result": ">50", "unit": "µg/mL"}]}, {"smiles": "Nc1ncnc2c1ncn2CCOCP(=O)(O)O", "note": "[Adefovir, 9-[2-(phosphonylmethoxyethyl)adenine]]", "values": [{"measurement": "Cell toxicity MCC (minimum cytotoxic concentration)", "setting": "HEL cells", "result": ">100", "unit": "µg/mL"}, {"measurement": "Cytopathicity (CPE) (%)", "setting": "HSV-2 [4]; 0.2 μg/ml", "result": 5, "unit": "%"}, {"measurement": "Cytopathicity (CPE) (%)", "setting": "HSV-2 [4]; 1 μg/ml", "result": "None"}, {"measurement": "CPE suppression in M/M", "setting": "HSV-2 [4]; 5 μg/ml", "result": "full CPE suppression"}, {"measurement": "Cytopathicity (CPE) (%)", "setting": "HSV-2 [4]; 5 μg/ml", "result": "None"}, {"measurement": "Cytopathicity (CPE) (%)", "setting": "HSV-2 [4]; 20 μg/ml", "result": "None"}, {"measurement": "Cytopathicity (CPE) (%)", "setting": "HSV-2 [4]; 100 μg/ml", "result": "None"}, {"measurement": "Cytopathicity (CPE) (%)", "setting": "HSV-2 [4]; 500 μg/ml", "result": "None"}, {"measurement": "CC50 at 3 days", "setting": "Cytostatic activity [1]", "result": "100 ± 57", "unit": "µg/mL"}, {"measurement": "CC50 at 3 days", "setting": "Cytostatic activity [2]", "result": "17 ± 6", "unit": "µg/mL"}, {"measurement": "Virus production (PFU/ml)", "setting": "HSV-2 [5]; 0.2 μg/ml", "result": "9.9×10^3 PFU/ml"}, {"measurement": "Virus production (PFU/ml)", "setting": "HSV-2 [5]; 1 μg/ml", "result": "2.5×10^2 PFU/ml"}, {"measurement": "Virus production (PFU/ml)", "setting": "HSV-2 [5]; 5 μg/ml", "result": "No virus"}, {"measurement": "Virus production (PFU/ml)", "setting": "HSV-2 [5]; 20 μg/ml", "result": "No virus"}, {"measurement": "Virus production (PFU/ml)", "setting": "HSV-2 [5]; 100 μg/ml", "result": "No virus"}, {"measurement": "Virus production (PFU/ml)", "setting": "HSV-2 [5]; 500 μg/ml", "result": "No virus"}, {"measurement": "performance in 1% gel-treated mice compared with tenofovir", "setting": "HSV-2 [6]", "result": "virtually not superior to tenofovir against HSV-2"}, {"measurement": "performance in 1% gel-treated mice, HSV-1 vs HSV-2", "setting": "HSV-1", "result": "performed markedly better against HSV-1 than HSV-2"}, {"measurement": "Virus production (TCID50/ml)", "setting": "HSV-2 [7]; 0.04 μg/ml, day 6", "result": "1×10^5 TCID50/ml"}, {"measurement": "Virus production (TCID50/ml)", "setting": "HSV-2 [7]; 0.2 μg/ml, day 6", "result": "6×10^4 TCID50/ml"}, {"measurement": "Virus production (TCID50/ml)", "setting": "HSV-2 [7]; 1 μg/ml, day 6", "result": "8×10^2 TCID50/ml"}, {"measurement": "Virus production (TCID50/ml)", "setting": "HSV-2 [7]; 5 μg/ml, day 6", "result": "No virus"}, {"measurement": "Virus production (TCID50/ml)", "setting": "HSV-2 [7]; 20 μg/ml, day 6", "result": "No virus"}, {"measurement": "Virus production (TCID50/ml)", "setting": "HSV-2 [7]; 100 μg/ml, day 6", "result": "No virus"}, {"measurement": "Virus production (TCID50/ml)", "setting": "HSV-2 [7]; 500 μg/ml, day 6 post infection", "result": "No virus"}, {"measurement": "Cell toxicity MCC (minimum cytotoxic concentration)", "setting": "PHKs", "result": ">50", "unit": "µg/mL"}]}]}
